Experimental data from ChEMBL document CHEMBL4033785, “Increased Potency and Selectivity for Group III Metabotropic Glutamate Receptor Agonists Binding at Dual sites” (J Med Chem, 2018).

Legend:
[1] = target: Metabotropic glutamate receptor 7 (Homo sapiens, UniProt Q14831); experiment: Agonist activity at mGlu7 (unknown origin) expressed in HEK293 cells coexpressing chimeric Gq/i protein assessed as increase in intracellular calcium accumulation by Fluo-4 AM dye based fluorescence assay; type: functional, cell-based
Chain of Metabotropic glutamate receptor 7 (Q14831 whole entry): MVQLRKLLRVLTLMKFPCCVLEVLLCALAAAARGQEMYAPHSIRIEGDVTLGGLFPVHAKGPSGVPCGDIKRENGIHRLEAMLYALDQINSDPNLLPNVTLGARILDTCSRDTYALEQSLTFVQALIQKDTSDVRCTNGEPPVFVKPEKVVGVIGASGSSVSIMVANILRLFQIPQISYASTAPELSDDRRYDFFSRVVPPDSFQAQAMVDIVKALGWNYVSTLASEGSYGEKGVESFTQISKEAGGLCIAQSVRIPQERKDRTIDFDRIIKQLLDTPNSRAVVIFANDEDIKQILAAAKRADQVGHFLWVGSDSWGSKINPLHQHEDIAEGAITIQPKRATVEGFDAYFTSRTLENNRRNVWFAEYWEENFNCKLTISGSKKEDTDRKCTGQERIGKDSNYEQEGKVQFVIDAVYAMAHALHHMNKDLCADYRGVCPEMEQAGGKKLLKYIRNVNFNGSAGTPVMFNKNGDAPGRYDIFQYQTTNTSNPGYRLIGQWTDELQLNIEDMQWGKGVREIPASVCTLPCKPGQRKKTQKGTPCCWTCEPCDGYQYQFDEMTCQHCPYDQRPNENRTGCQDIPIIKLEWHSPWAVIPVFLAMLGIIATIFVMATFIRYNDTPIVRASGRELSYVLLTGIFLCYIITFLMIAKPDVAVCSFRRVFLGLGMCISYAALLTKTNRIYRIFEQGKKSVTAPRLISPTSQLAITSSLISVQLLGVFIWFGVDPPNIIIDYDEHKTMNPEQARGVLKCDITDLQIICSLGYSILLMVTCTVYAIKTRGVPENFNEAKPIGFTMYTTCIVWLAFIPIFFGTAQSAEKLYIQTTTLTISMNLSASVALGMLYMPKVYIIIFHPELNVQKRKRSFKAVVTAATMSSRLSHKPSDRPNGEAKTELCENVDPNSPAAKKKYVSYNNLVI

[2] = target: T1, Metabotropic glutamate receptor 8 (Homo sapiens, UniProt O00222); experiment: Agonist activity at mGlu8 (unknown origin) expressed in HEK293 cells coexpressing chimeric Gq/i protein assessed as increase in intracellular calcium accumulation by Fluo-4 AM dye based fluorescence assay; type: functional, cell-based
T1 sequence (O00222 whole entry): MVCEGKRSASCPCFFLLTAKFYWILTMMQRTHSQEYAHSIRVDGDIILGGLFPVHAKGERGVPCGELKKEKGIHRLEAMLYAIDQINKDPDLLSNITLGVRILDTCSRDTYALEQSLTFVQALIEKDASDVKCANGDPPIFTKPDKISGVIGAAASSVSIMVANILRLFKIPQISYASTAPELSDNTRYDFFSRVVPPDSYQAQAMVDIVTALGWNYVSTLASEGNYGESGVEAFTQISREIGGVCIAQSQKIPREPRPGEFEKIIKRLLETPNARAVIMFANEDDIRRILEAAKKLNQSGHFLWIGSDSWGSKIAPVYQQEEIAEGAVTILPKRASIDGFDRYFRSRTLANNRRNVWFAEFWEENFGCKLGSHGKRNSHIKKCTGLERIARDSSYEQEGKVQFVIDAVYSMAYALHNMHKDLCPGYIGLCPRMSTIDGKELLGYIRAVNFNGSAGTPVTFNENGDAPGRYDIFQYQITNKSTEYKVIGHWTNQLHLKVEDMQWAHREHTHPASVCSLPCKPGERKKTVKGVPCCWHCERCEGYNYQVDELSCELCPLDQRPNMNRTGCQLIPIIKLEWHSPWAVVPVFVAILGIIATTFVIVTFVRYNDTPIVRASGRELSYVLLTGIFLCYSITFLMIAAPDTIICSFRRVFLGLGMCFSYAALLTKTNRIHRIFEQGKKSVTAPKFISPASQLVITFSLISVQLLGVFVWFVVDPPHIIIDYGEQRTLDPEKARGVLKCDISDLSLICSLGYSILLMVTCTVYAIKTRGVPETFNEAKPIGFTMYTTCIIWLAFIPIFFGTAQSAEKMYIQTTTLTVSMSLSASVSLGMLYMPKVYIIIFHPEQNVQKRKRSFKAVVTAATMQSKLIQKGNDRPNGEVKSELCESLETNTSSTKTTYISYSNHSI

[3] = target: Metabotropic glutamate receptor 6 (Homo sapiens, UniProt O15303); experiment: Agonist activity at mGlu6 (unknown origin) expressed in HEK293 cells coexpressing chimeric Gq/i protein assessed as increase in intracellular calcium accumulation by Fluo-4 AM dye based fluorescence assay; type: functional, cell-based
Chain of Metabotropic glutamate receptor 6 (O15303 whole entry): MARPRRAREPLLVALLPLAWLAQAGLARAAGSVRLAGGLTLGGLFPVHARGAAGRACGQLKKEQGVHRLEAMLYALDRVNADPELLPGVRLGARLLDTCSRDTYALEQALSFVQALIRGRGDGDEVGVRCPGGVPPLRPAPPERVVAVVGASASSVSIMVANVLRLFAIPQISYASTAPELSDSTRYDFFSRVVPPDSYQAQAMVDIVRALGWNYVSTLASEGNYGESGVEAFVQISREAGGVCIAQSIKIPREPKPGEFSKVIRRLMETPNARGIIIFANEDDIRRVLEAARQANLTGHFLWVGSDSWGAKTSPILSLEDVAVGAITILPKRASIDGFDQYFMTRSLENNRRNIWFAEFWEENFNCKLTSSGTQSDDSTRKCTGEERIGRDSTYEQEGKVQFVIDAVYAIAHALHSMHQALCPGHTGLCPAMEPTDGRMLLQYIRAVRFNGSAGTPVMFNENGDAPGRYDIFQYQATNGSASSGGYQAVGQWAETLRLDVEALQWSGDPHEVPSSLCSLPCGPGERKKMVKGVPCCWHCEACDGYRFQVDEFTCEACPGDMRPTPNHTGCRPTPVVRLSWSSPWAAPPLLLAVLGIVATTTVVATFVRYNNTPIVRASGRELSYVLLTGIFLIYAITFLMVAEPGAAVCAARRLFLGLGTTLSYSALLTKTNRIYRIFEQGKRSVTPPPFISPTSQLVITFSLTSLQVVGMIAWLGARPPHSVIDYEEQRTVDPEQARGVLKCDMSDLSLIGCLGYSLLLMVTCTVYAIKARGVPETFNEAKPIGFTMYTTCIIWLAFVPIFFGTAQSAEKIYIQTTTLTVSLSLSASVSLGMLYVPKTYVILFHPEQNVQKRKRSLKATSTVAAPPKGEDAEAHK

[4] = target: Metabotropic glutamate receptor 4 (Homo sapiens, UniProt Q14833); experiment: Agonist activity at mGlu4 (unknown origin) expressed in HEK293 cells coexpressing chimeric Gq/i protein assessed as increase in intracellular calcium accumulation by Fluo-4 AM dye based fluorescence assay; type: functional, cell-based
Chain of Metabotropic glutamate receptor 4 (Q14833 whole entry): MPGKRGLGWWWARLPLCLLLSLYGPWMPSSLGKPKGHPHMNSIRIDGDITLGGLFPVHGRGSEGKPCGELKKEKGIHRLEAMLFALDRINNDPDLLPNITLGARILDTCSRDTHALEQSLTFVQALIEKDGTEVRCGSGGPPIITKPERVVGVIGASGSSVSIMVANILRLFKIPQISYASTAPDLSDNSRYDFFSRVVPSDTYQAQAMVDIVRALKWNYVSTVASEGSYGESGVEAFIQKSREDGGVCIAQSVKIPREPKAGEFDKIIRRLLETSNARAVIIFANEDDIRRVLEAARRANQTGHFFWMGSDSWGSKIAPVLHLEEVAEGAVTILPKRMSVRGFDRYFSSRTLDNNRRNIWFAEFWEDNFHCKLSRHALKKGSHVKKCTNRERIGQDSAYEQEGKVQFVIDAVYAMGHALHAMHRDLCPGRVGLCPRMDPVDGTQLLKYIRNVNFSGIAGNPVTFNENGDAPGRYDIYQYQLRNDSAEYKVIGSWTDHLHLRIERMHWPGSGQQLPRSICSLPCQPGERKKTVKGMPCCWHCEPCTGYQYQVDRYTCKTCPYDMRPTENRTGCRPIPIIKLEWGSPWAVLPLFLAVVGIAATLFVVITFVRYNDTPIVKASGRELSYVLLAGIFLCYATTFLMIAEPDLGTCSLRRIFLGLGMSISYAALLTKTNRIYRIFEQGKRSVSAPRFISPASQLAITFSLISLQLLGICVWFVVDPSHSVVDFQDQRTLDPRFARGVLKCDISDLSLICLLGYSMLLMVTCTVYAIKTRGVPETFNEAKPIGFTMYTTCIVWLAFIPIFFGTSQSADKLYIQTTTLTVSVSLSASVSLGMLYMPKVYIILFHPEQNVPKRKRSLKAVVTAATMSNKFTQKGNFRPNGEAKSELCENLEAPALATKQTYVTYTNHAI

[5] = target: T1, Metabotropic glutamate receptor 8; experiment: Agonist activity at mGlu8 (unknown origin) expressed in HEK293 cells coexpressing chimeric Gq/i protein assessed as [3H]inositol phosphate accumulation after 30 mins by scintillation and luminescence counting method; type: functional, cell-based
How it was run: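 Receptor transiently co-expressed in HEK293 cells (electroporation) with chimeric G-protein and glutamate transporter EAAT3. Cells labelled overnight with 3H-myoinositol, stimulated with agonist 30 min, lysed 1 h in cold 0.1 M formic acid. 3H-IP isolated on Dowex ion exchange and counted. IP expressed relative to IP plus membrane radioactivity. Points in triplicate; EC50 from Hill-equation fit.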

Homo sapiens [6] = species: Homo sapiens; experiment: (§1) Selectivity ratio of EC50 for mGlu8 (unknown origin) expressed in HEK293 cells coexpressing chimeric Gq/i protein assessed as increase in intracellular calcium accumulation to EC50 for mGlu4 (unknown origin) expressed in HEK293 cells coexpressing chimeric Gq/i protein assessed as increase in intracellular calcium accumulation; type: cell-based
How it was run: (§2)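 Ratio of mGlu8 EC50 to mGlu4 EC50, both from the same functional assay. Both receptors were co-expressed in HEK293 cells with chimeric G-protein and EAAT3 and read by 3H-IP accumulation or by Fluo-4 Ca2+ release.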

Homo sapiens [7] = species: Homo sapiens; experiment: as §1, with “[3H]inositol phosphate” for “increase in intracellular calcium”; type: cell-based; how it was run: as §2

EC50 [1]	EC50 [2]	EC50 [3]	EC50 [4]	EC50 [5]	SMILES	Ratio EC50 (Homo sapiens [6])	Ratio EC50 (Homo sapiens [7])
63 µM	18 µM	1.1 µM	0.72 µM		COc1cc([C@@H](O)P(=O)(O)CC[C@H](N)C(=O)O)cc([N+](=O)[O-])c1O		
> 100 µM		> 100 µM		> 100 µM	N[C@@H](CCP(=O)(O)C(O)c1ccc(N2CCOCC2)c([N+](=O)[O-])c1)C(=O)O (some centres undefined)		
	20 µM				CCOc1cc(C(O)P(=O)(O)CC[C@H](N)C(=O)O)cc([N+](=O)[O-])c1O (mixture of isomers)	2.4	
> 100 µM	4.9 µM	18 µM	4.7 µM	2.5 µM	N[C@@H](CCP(=O)(O)C(O)c1ccc(Cl)c([N+](=O)[O-])c1)C(=O)O (some centres undefined)	1	1.2
> 100 µM		4.2 µM		1.9 µM	N[C@@H](CCP(=O)(O)C(O)c1ccc([N+](=O)[O-])s1)C(=O)O (some centres undefined)		3.9
				5.2 µM	N[C@@H](CCP(=O)(O)C(O)c1ccc(C(F)(F)F)o1)C(=O)O (some centres undefined)		3.1
39 µM	34.3 µM	0.76 µM	2.42 µM		N[C@@H](CCP(=O)(O)[C@H](O)c1cc(F)c(O)c([N+](=O)[O-])c1)C(=O)O	14	
	22 µM		5.1 µM		CCOc1cc([C@@H](O)P(=O)(O)CC[C@H](N)C(=O)O)cc([N+](=O)[O-])c1O	4.4	
100 µM	26 µM	2.4 µM	4.4 µM		COc1cc([C@H](O)P(=O)(O)CC[C@H](N)C(=O)O)cc([N+](=O)[O-])c1O		
51.2 µM	23.4 µM	1.07 µM	1.95 µM		N[C@@H](CCP(=O)(O)C(O)c1cc(F)c(O)c([N+](=O)[O-])c1)C(=O)O (some centres undefined)	12	
				21.2 µM	N[C@@H](CCP(=O)(O)C(O)c1cccc([N+](=O)[O-])c1O)C(=O)O (some centres undefined)		0.92
295 µM	39.8 µM	68.4 µM	4.5 µM		N[C@@H](CCP(=O)(O)[C@@H](O)c1ccc(O)c([N+](=O)[O-])c1)C(=O)O	8.5	
> 100 µM	1.25 µM	2.4 µM	1 µM		N[C@@H](CCP(=O)(O)[C@H](O)c1cccc([N+](=O)[O-])c1)C(=O)O	1.2	
				34 µM	N[C@@H](CCP(=O)(O)C(O)c1ccc(C(F)(F)F)cc1)C(=O)O (some centres undefined)		2.3
	73 µM		1.5 µM		N[C@@H](CCP(=O)(O)C(O)c1ccc(O)c([N+](=O)[O-])c1)C(=O)O (some centres undefined)	48	18
53.8 µM	17.1 µM	10.2 µM	9.77 µM		N[C@@H](CCP(=O)(O)[C@@H](O)c1cc(F)c(O)c([N+](=O)[O-])c1)C(=O)O	1.8	
	40 µM		15.8 µM		N[C@@H](CCP(=O)(O)C(O)c1ccc(O)c(C(=O)O)c1)C(=O)O (some centres undefined)	2.5	
				4.2 µM	N[C@@H](CCP(=O)(O)C(O)c1cc([N+](=O)[O-])ccc1O)C(=O)O (some centres undefined)		4.6
				19.8 µM	N[C@@H](CCP(=O)(O)C(O)c1ccc([N+](=O)[O-])c(O)c1)C(=O)O (some centres undefined)		8.7
	6.5 µM		6.4 µM		CCOc1cc([C@H](O)P(=O)(O)CC[C@H](N)C(=O)O)cc([N+](=O)[O-])c1O	1	
	17 µM		33 µM		N[C@@H](CCP(=O)(O)C(O)c1ccc(O)nc1)C(=O)O (some centres undefined)	0.5	
> 100 µM	2.2 µM	3.9 µM	1.7 µM		COc1ccc([C@H](O)P(=O)(O)CC[C@H](N)C(=O)O)cc1[N+](=O)[O-]	1.3	
> 100 µM	1.3 µM	3.2 µM	0.32 µM		N[C@@H](CCP(=O)(O)[C@@H](O)c1cccc([N+](=O)[O-])c1)C(=O)O		
> 100 µM		2.9 µM		0.98 µM	N[C@@H](CCP(=O)(O)C(O)c1ccc([N+](=O)[O-])c(C(F)(F)F)c1)C(=O)O (some centres undefined)		2.4
	3.8 µM		3.5 µM	2.7 µM	COc1ccc(C(O)P(=O)(O)CC[C@H](N)C(=O)O)cc1[N+](=O)[O-] (some centres undefined)	1	1.7
> 100 µM	2.5 µM	4.5 µM	2 µM		COc1ccc([C@@H](O)P(=O)(O)CC[C@H](N)C(=O)O)cc1[N+](=O)[O-]	1.2	
62 µM	31.4 µM	3.6 µM	0.5 µM		N[C@@H](CCP(=O)(O)[C@H](O)c1ccc(O)c([N+](=O)[O-])c1)C(=O)O	61	

Second part, the molecule before the results:

SMILES	EC50 [1]	EC50 [2]	EC50 [3]	EC50 [4]	EC50 [5]	Ratio EC50 (Homo sapiens [6])	Ratio EC50 (Homo sapiens [7])
N[C@@H](CCP(=O)(O)C(NCCc1ccccc1)c1cccc([N+](=O)[O-])c1)C(=O)O (some centres undefined)		7.2 µM		4.41 µM		1.6	
N[C@@H](CCP(=O)(O)C(NCc1ccccc1)c1cccc([N+](=O)[O-])c1)C(=O)O (some centres undefined)		29.7 µM		25.3 µM		1.2	
N[C@@H](CCP(=O)(O)C(O)c1cc([N+](=O)[O-])cc([N+](=O)[O-])c1O)C(=O)O (some centres undefined)					4.5 µM		1.9
N[C@@H](CCP(=O)(O)C(O)c1cc([N+](=O)[O-])cc([N+](=O)[O-])c1)C(=O)O (some centres undefined)					6.6 µM		4.5
N[C@@H](CCP(=O)(O)C(O)c1ccc(OCC(=O)O)cc1)C(=O)O (some centres undefined)						256	
CCCCCCCCNC(c1cccc([N+](=O)[O-])c1)P(=O)(O)CC[C@H](N)C(=O)O (some centres undefined)		38 µM		6.1 µM		6.3	
N[C@@H](CCP(=O)(O)Cc1ccc(O)c([N+](=O)[O-])c1)C(=O)O	> 100 µM	277 µM	> 100 µM	24 µM		11	
N[C@@H](CCP(=O)(O)Cc1cccc(C(=O)O)c1)C(=O)O				> 100 µM	511 µM		2.4
N[C@@H](CCP(=O)(O)C(O)c1c([N+](=O)[O-])cccc1[N+](=O)[O-])C(=O)O (some centres undefined)					2.9 µM		1.7
NC(c1csc([N+](=O)[O-])c1)P(=O)(O)CC[C@H](N)C(=O)O (some centres undefined)					1.8 µM		2.2
N[C@@H](CCP(=O)(O)C(O)c1coc(C(=O)O)c1)C(=O)O (some centres undefined)					9.2 µM		4.6
N[C@@H](CCP(=O)(O)C(O)c1c[nH]c2ncccc12)C(=O)O (some centres undefined)		6.9 µM		3.4 µM		2	
N#Cc1cccc(C(O)P(=O)(O)CC[C@H](N)C(=O)O)c1 (some centres undefined)					219 µM		5.3
N[C@@H](CCP(=O)(O)Cc1cccc([N+](=O)[O-])c1)C(=O)O	> 100 µM		3.2 µM			2.5	5.4
COc1cc(CP(=O)(O)CC[C@H](N)C(=O)O)cc([N+](=O)[O-])c1O		28 µM		19 µM		1.5	
CC(=O)c1ccc(C(O)P(=O)(O)CC[C@H](N)C(=O)O)cc1 (some centres undefined)					14 µM		1.8
Nc1ccc(C(O)P(=O)(O)CC[C@H](N)C(=O)O)cc1 (some centres undefined)	11.6 µM	8.4 µM		8.8 µM	8.4 µM	0.9	0.9
NC(c1cccc([N+](=O)[O-])c1)P(=O)(O)CC[C@H](N)C(=O)O (some centres undefined)							4.1
N[C@@H](CCP(=O)(O)C(O)c1ccc(O)cc1)C(=O)O (some centres undefined)		25 µM		7.7 µM		3.2	
CS(=O)(=O)c1ccc(C(O)P(=O)(O)CC[C@H](N)C(=O)O)cc1 (some centres undefined)	> 100 µM	> 100 µM	> 100 µM	59 µM			
N[C@@H](CCP(=O)(O)C(O)c1ccnc(O)c1)C(=O)O (some centres undefined)		81 µM		42 µM		1.9	
N[C@@H](CCP(=O)(O)C(O)c1ccncc1)C(=O)O (some centres undefined)		26.2 µM		28 µM		1	
N[C@@H](CCP(=O)(O)C(O)c1cccc([N+](=O)[O-])c1)C(=O)O (mixture of isomers)						2	2.8
CCCCCCNC(c1cccc([N+](=O)[O-])c1)P(=O)(O)CC[C@H](N)C(=O)O (some centres undefined)		22.8 µM		25 µM		0.9	
N[C@@H](CCP(=O)(O)C(O)c1ccc([N+](=O)[O-])cc1[N+](=O)[O-])C(=O)O (some centres undefined)					4.6 µM		3.1
N[C@@H](CCP(=O)(O)C(NCc1cccc2ccccc12)c1cccc([N+](=O)[O-])c1)C(=O)O (some centres undefined)		35.4 µM		7.9 µM		4.3	
COc1ccc(C(O)P(=O)(O)CC[C@H](N)C(=O)O)cc1 (some centres undefined)		61 µM	23 µM	6.5 µM		9.3	
